In ChEMBL document CHEMBL1667789, “Synthesis of 4H-chromene, coumarin, 12H-chromeno[2,3-d]pyrimidine derivatives and some of their antimicrobial and cytotoxicity activities” (2011):
Activity calls are given as the source filed them. No cut-off for these calls is given here.

Experiments:
Format in all cases: functional
Conditions in all cases: for zone of inhibition at 25 µg/mL: read-out: DIZ
[1] = tested on: Bordetella bronchiseptica; assay: Antimicrobial activity against Bordetella bronchiseptica ATCC 4617 at 25 ug/ml by agar diffusion method
In short: (§1)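 Agar diffusion on Mueller-Hinton agar. Bacterial strains came from the NODCAR Microbiology laboratory culture collection. Ampicillin was the reference standard.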

Escherichia coli = assay: Antimicrobial activity against Escherichia coli ATCC 14169 at 25 ug/ml by agar diffusion method; in short: as §1
Bacillus pumilus = assay: Antimicrobial activity against Bacillus pumilus ATCC 14884 at 25 ug/ml by agar diffusion method; in short: as §1
Bacillus subtilis = assay: Antimicrobial activity against Bacillus subtilis ATCC 6633 at 25 ug/ml by agar diffusion method; in short: as §1
Staphylococcus aureus = assay: Antimicrobial activity against Staphylococcus aureus ATCC 29737 at 25 ug/ml by agar diffusion method; in short: as §1
[2] = tested on: Staphylococcus epidermidis; assay: Antimicrobial activity against Staphylococcus epidermidis ATCC 12228 at 25 ug/ml by agar diffusion method; in short: as §1
Candida albicans = assay: Antifungal activity against Candida albicans ATCC 10231 at 25 ug/ml by agar diffusion method
In short: (§2)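 Agar diffusion on Sabouraud's agar. Fungal strains came from the NODCAR Microbiology laboratory culture collection. Mycostatine was the reference standard.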

Saccharomyces cerevisiae = assay: Antifungal activity against Saccharomyces cerevisiae ATCC 9080 at 25 ug/ml by agar diffusion method; in short: as §2

CCOC(=O)C1=C(N)Oc2cc(N(CC)CC)ccc2C1c1ccc(F)cc1 (stereo not drawn)
diameter of the inhibition zone (DIZ) [1]: inactive | diameter of the inhibition zone (DIZ) (Escherichia coli): inactive | diameter of the inhibition zone (DIZ) (Bacillus pumilus): inactive | diameter of the inhibition zone (DIZ) (Bacillus subtilis): inactive | zone of inhibition at 25 µg/mL (Staphylococcus aureus): 14 mm | zone of inhibition at 25 µg/mL [2]: 14 mm | diameter of the inhibition zone (DIZ) (Candida albicans): inactive | diameter of the inhibition zone (DIZ) (Saccharomyces cerevisiae): inactive

CCN(CC)c1ccc2c(c1)Oc1ncn(N)c(=N)c1C2c1ccc(Cl)cc1 (stereo not drawn)
zone of inhibition at 25 µg/mL [1]: 22 mm | zone of inhibition at 25 µg/mL (Escherichia coli): 17 mm | zone of inhibition at 25 µg/mL (Bacillus pumilus): 27 mm | zone of inhibition at 25 µg/mL (Bacillus subtilis): 17 mm | zone of inhibition at 25 µg/mL (Staphylococcus aureus): 26 mm | zone of inhibition at 25 µg/mL [2]: 24 mm | zone of inhibition at 25 µg/mL (Candida albicans): 16 mm | zone of inhibition at 25 µg/mL (Saccharomyces cerevisiae): 24 mm

CCN(CC)c1ccc2c(c1)OC(/N=C/c1ccccc1)=C(C#N)C2c1ccc(Cl)cc1 (stereo not drawn)
diameter of the inhibition zone (DIZ) [1]: inactive | diameter of the inhibition zone (DIZ) (Escherichia coli): inactive | diameter of the inhibition zone (DIZ) (Bacillus pumilus): inactive | diameter of the inhibition zone (DIZ) (Bacillus subtilis): inactive | diameter of the inhibition zone (DIZ) (Staphylococcus aureus): inactive | diameter of the inhibition zone (DIZ) [2]: inactive | diameter of the inhibition zone (DIZ) (Candida albicans): inactive | diameter of the inhibition zone (DIZ) (Saccharomyces cerevisiae): inactive

CCO/C=N/C1=C(C#N)C(c2ccc(Cl)cc2)c2ccc(N(CC)CC)cc2O1 (stereo not drawn)
diameter of the inhibition zone (DIZ) [1]: inactive | diameter of the inhibition zone (DIZ) (Escherichia coli): inactive | diameter of the inhibition zone (DIZ) (Bacillus pumilus): inactive | diameter of the inhibition zone (DIZ) (Bacillus subtilis): inactive | diameter of the inhibition zone (DIZ) (Staphylococcus aureus): inactive | diameter of the inhibition zone (DIZ) [2]: inactive | diameter of the inhibition zone (DIZ) (Candida albicans): inactive | diameter of the inhibition zone (DIZ) (Saccharomyces cerevisiae): inactive

CCOC(=O)C1=C(N)Oc2cc(N(CC)CC)ccc2C1c1ccc(Cl)cc1 (stereo not drawn)
diameter of the inhibition zone (DIZ) [1]: inactive | diameter of the inhibition zone (DIZ) (Escherichia coli): inactive | diameter of the inhibition zone (DIZ) (Bacillus pumilus): inactive | diameter of the inhibition zone (DIZ) (Bacillus subtilis): inactive | diameter of the inhibition zone (DIZ) (Staphylococcus aureus): inactive | diameter of the inhibition zone (DIZ) [2]: inactive | diameter of the inhibition zone (DIZ) (Candida albicans): inactive | diameter of the inhibition zone (DIZ) (Saccharomyces cerevisiae): inactive

CCN(CC)c1ccc2c(c1)Oc1ncn(N)c(=N)c1C2c1ccc(Br)cc1 (stereo not drawn)
zone of inhibition at 25 µg/mL [1]: 21 mm | zone of inhibition at 25 µg/mL (Escherichia coli): 16 mm | zone of inhibition at 25 µg/mL (Bacillus pumilus): 25 mm | zone of inhibition at 25 µg/mL (Bacillus subtilis): 15 mm | zone of inhibition at 25 µg/mL (Staphylococcus aureus): 24 mm | zone of inhibition at 25 µg/mL [2]: 22 mm | zone of inhibition at 25 µg/mL (Candida albicans): 15 mm | zone of inhibition at 25 µg/mL (Saccharomyces cerevisiae): 22 mm

CCN(CC)c1ccc2c(c1)OC(/N=C/N(C)C)=C(C#N)C2c1ccc(Cl)cc1 (stereo not drawn)
diameter of the inhibition zone (DIZ) [1]: inactive | diameter of the inhibition zone (DIZ) (Escherichia coli): inactive | diameter of the inhibition zone (DIZ) (Bacillus pumilus): inactive | diameter of the inhibition zone (DIZ) (Bacillus subtilis): inactive | diameter of the inhibition zone (DIZ) (Staphylococcus aureus): inactive | diameter of the inhibition zone (DIZ) [2]: inactive | diameter of the inhibition zone (DIZ) (Candida albicans): inactive | diameter of the inhibition zone (DIZ) (Saccharomyces cerevisiae): inactive

CCN(CC)c1ccc2c(c1)Oc1nc(C)[nH]c(=O)c1C2c1ccc(Cl)cc1 (stereo not drawn)
diameter of the inhibition zone (DIZ) [1]: inactive | diameter of the inhibition zone (DIZ) (Escherichia coli): inactive | diameter of the inhibition zone (DIZ) (Bacillus pumilus): inactive | diameter of the inhibition zone (DIZ) (Bacillus subtilis): inactive | diameter of the inhibition zone (DIZ) (Staphylococcus aureus): inactive | diameter of the inhibition zone (DIZ) [2]: inactive | diameter of the inhibition zone (DIZ) (Candida albicans): inactive | diameter of the inhibition zone (DIZ) (Saccharomyces cerevisiae): inactive

CCN(CC)c1ccc2c(c1)OC(/N=C/N)=C(C#N)C2c1ccc(Cl)cc1 (stereo not drawn)
diameter of the inhibition zone (DIZ) [1]: inactive | diameter of the inhibition zone (DIZ) (Escherichia coli): inactive | diameter of the inhibition zone (DIZ) (Bacillus pumilus): inactive | diameter of the inhibition zone (DIZ) (Bacillus subtilis): inactive | diameter of the inhibition zone (DIZ) (Staphylococcus aureus): inactive | diameter of the inhibition zone (DIZ) [2]: inactive | diameter of the inhibition zone (DIZ) (Candida albicans): inactive | diameter of the inhibition zone (DIZ) (Saccharomyces cerevisiae): inactive

CCO/C=N/C1=C(C#N)C(c2ccc(Br)cc2)c2ccc(N(CC)CC)cc2O1 (stereo not drawn)
diameter of the inhibition zone (DIZ) [1]: inactive | diameter of the inhibition zone (DIZ) (Escherichia coli): inactive | diameter of the inhibition zone (DIZ) (Bacillus pumilus): inactive | diameter of the inhibition zone (DIZ) (Bacillus subtilis): inactive | diameter of the inhibition zone (DIZ) (Staphylococcus aureus): inactive | diameter of the inhibition zone (DIZ) [2]: inactive | diameter of the inhibition zone (DIZ) (Candida albicans): inactive | diameter of the inhibition zone (DIZ) (Saccharomyces cerevisiae): inactive

CC1(C)S[C@@H]2[C@H](NC(=O)[C@H](N)c3ccccc3)C(=O)N2[C@H]1C(=O)O [AMPICILLIN]
zone of inhibition at 25 µg/mL [1]: 24 mm | zone of inhibition at 25 µg/mL (Escherichia coli): 25 mm | zone of inhibition at 25 µg/mL (Bacillus pumilus): 20 mm | zone of inhibition at 25 µg/mL (Bacillus subtilis): 25 mm | zone of inhibition at 25 µg/mL (Staphylococcus aureus): 26 mm | zone of inhibition at 25 µg/mL [2]: 25 mm

CCN(CC)c1ccc2c(c1)OC(N)=C(C#N)C2c1ccc(Br)cc1 (stereo not drawn)
diameter of the inhibition zone (DIZ) [1]: inactive | diameter of the inhibition zone (DIZ) (Escherichia coli): inactive | diameter of the inhibition zone (DIZ) (Bacillus pumilus): inactive | diameter of the inhibition zone (DIZ) (Bacillus subtilis): inactive | diameter of the inhibition zone (DIZ) (Staphylococcus aureus): inactive | diameter of the inhibition zone (DIZ) [2]: inactive | diameter of the inhibition zone (DIZ) (Candida albicans): inactive | diameter of the inhibition zone (DIZ) (Saccharomyces cerevisiae): inactive

CCN(CC)c1ccc2c(-c3ccc(F)cc3)c(C#N)c(=O)oc2c1
diameter of the inhibition zone (DIZ) [1]: inactive | diameter of the inhibition zone (DIZ) (Escherichia coli): inactive | diameter of the inhibition zone (DIZ) (Bacillus pumilus): inactive | diameter of the inhibition zone (DIZ) (Bacillus subtilis): inactive | zone of inhibition at 25 µg/mL (Staphylococcus aureus): 13 mm | zone of inhibition at 25 µg/mL [2]: 14 mm | diameter of the inhibition zone (DIZ) (Candida albicans): inactive | diameter of the inhibition zone (DIZ) (Saccharomyces cerevisiae): inactive

CCN(CC)c1ccc2c(c1)Oc1ncn(C)c(=N)c1C2c1ccc(Cl)cc1 (stereo not drawn)
zone of inhibition at 25 µg/mL [1]: 20 mm | zone of inhibition at 25 µg/mL (Escherichia coli): 21 mm | zone of inhibition at 25 µg/mL (Bacillus pumilus): 25 mm | zone of inhibition at 25 µg/mL (Bacillus subtilis): 21 mm | zone of inhibition at 25 µg/mL (Staphylococcus aureus): 24 mm | zone of inhibition at 25 µg/mL [2]: 25 mm | zone of inhibition at 25 µg/mL (Candida albicans): 14 mm | zone of inhibition at 25 µg/mL (Saccharomyces cerevisiae): 20 mm

CCN(CC)c1ccc2c(c1)OC(N)=C(C#N)C2c1ccc(Cl)cc1 (stereo not drawn)
diameter of the inhibition zone (DIZ) [1]: inactive | diameter of the inhibition zone (DIZ) (Escherichia coli): inactive | diameter of the inhibition zone (DIZ) (Bacillus pumilus): inactive | diameter of the inhibition zone (DIZ) (Bacillus subtilis): inactive | zone of inhibition at 25 µg/mL (Staphylococcus aureus): 14 mm | zone of inhibition at 25 µg/mL [2]: 15 mm | diameter of the inhibition zone (DIZ) (Candida albicans): inactive | diameter of the inhibition zone (DIZ) (Saccharomyces cerevisiae): inactive

CCN(CC)c1ccc2c(c1)Oc1ncnc(N)c1C2c1ccc(Cl)cc1 (stereo not drawn)
zone of inhibition at 25 µg/mL [1]: 21 mm | zone of inhibition at 25 µg/mL (Escherichia coli): 20 mm | zone of inhibition at 25 µg/mL (Bacillus pumilus): 25 mm | zone of inhibition at 25 µg/mL (Bacillus subtilis): 21 mm | zone of inhibition at 25 µg/mL (Staphylococcus aureus): 25 mm | zone of inhibition at 25 µg/mL [2]: 24 mm | zone of inhibition at 25 µg/mL (Candida albicans): 15 mm | zone of inhibition at 25 µg/mL (Saccharomyces cerevisiae): 20 mm

CCN(CC)c1ccc2c(-c3ccc(Br)cc3)c(C#N)c(=O)oc2c1
diameter of the inhibition zone (DIZ) [1]: inactive | diameter of the inhibition zone (DIZ) (Escherichia coli): inactive | diameter of the inhibition zone (DIZ) (Bacillus pumilus): inactive | diameter of the inhibition zone (DIZ) (Bacillus subtilis): inactive | diameter of the inhibition zone (DIZ) (Staphylococcus aureus): inactive | diameter of the inhibition zone (DIZ) [2]: inactive | diameter of the inhibition zone (DIZ) (Candida albicans): inactive | diameter of the inhibition zone (DIZ) (Saccharomyces cerevisiae): inactive

CCN(CC)c1ccc2c(c1)OC(N(C(C)=O)C(C)=O)=C(C#N)C2c1ccc(Cl)cc1 (stereo not drawn)
diameter of the inhibition zone (DIZ) [1]: inactive | diameter of the inhibition zone (DIZ) (Escherichia coli): inactive | diameter of the inhibition zone (DIZ) (Bacillus pumilus): inactive | diameter of the inhibition zone (DIZ) (Bacillus subtilis): inactive | diameter of the inhibition zone (DIZ) (Staphylococcus aureus): inactive | diameter of the inhibition zone (DIZ) [2]: inactive | diameter of the inhibition zone (DIZ) (Candida albicans): inactive | diameter of the inhibition zone (DIZ) (Saccharomyces cerevisiae): inactive

NYSTATIN
inhibition zone (IZ) (Saccharomyces cerevisiae): 24 mm
